The values below come from ChEMBL document CHEMBL1129264, “Mercaptoacyl dipeptides as orally active dual inhibitors of angiotensin-converting enzyme and neutral endopeptidase” (1996).

Molecules are shown by their SMILES.

In experiment [1] the target is T1, Angiotensin-converting enzyme (Rattus norvegicus) (UniProt P47820).
T1 sequence (whole entry): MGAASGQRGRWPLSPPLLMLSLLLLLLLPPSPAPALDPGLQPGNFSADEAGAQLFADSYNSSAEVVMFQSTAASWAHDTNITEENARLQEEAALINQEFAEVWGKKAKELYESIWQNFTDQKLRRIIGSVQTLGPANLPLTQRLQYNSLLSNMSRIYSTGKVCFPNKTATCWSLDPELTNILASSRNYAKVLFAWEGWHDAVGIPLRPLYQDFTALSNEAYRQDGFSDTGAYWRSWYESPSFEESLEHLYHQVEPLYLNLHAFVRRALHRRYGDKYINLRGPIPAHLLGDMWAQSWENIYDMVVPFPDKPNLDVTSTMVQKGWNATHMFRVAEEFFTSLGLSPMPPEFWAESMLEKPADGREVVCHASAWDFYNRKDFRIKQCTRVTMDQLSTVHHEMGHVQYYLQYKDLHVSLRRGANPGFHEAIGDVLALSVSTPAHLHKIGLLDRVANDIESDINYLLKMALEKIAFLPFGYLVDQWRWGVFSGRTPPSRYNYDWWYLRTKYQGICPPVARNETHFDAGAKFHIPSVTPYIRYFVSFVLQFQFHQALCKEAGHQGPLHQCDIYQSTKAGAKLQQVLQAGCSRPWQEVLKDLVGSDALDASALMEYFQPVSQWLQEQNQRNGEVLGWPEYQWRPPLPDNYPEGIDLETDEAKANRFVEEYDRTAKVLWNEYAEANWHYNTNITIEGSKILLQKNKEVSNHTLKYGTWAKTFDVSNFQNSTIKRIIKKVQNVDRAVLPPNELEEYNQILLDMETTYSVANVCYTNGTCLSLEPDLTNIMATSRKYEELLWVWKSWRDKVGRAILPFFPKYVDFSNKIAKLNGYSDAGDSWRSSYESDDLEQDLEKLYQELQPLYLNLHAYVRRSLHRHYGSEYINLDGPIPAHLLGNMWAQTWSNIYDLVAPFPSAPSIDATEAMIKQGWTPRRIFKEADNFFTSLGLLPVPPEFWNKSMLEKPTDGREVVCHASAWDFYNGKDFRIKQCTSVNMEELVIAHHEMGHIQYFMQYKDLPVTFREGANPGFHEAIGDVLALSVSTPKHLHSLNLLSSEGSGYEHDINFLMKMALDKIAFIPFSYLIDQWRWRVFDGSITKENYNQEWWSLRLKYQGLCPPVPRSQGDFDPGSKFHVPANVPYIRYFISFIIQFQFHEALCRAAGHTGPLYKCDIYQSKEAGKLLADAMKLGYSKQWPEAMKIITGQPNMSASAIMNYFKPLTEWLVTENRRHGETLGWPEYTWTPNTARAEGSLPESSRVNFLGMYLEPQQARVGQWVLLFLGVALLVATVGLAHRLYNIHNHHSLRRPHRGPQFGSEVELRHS
The experiment is described as follows: Compound was tested for plasma inhibition of Angiotensin I converting enzyme activity in the conscious rat. Expressed as Inhibition of AI pressor response at 1 hr at a dose of 13.1 mg/kg po. Type of experiment: organism-based. Set-up: dose 13.1 mg/kg. Put shortly: (§1)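 Male conscious normotensive Sprague-Dawley rats (275-390 g), given femoral arterial and venous catheters under methohexital sodium (75 mg/kg ip) anesthesia. Next day, pressor responses to three angiotensin-I challenges (300 ng/kg iv) recorded by direct arterial pressure. Compound then dosed orally, and AI challenge repeated at set times. Each post-dose response compared with the mean of the three baseline responses, giving % inhibition.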

Experiment [2] concerns the target T1, Angiotensin-converting enzyme (Rattus norvegicus). The experiment is described as follows: Compound was tested for plasma inhibition of Angiotensin I converting enzyme activity in the conscious rat. Expressed as Inhibition of AI pressor response at 2 hr at a dose of 13.1 mg/kg po. Type of experiment: organism-based. Set-up: dose 13.1 mg/kg. Put shortly: as §1

Experiment [3] shares this target. The experiment is described as follows: Compound was tested for plasma inhibition of Angiotensin I converting enzyme activity in the conscious rat. Expressed as Inhibition of AI pressor response at 6 hr at a dose of 13.1 mg/kg po. Set-up: dose 13.1 mg/kg. It is filed as organism-based. In outline: (§2)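 Male conscious normotensive Sprague-Dawley rats (275-390 g), prepared under methohexital sodium (75 mg/kg ip) with femoral arterial and venous catheters. The next day, pressor responses to three angiotensin-I challenges (300 ng/kg iv) were recorded. Compound was then given orally and angiotensin-I challenges were repeated at set times. Percent inhibition is relative to the mean of the three baseline responses.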

For experiment [4] the target is unchanged. The experiment is described as follows: Compound was tested for plasma inhibition of Angiotensin I converting enzyme activity in the conscious rat. Expressed as Inhibition of AI pressor response at 4 hr at a dose of 13.1 mg/kg po. Set-up: dose 13.1 mg/kg. It is filed as organism-based. Put shortly: as §2
The test system of experiment [5] is Rattus norvegicus. The experiment is described as follows: Plasma ANF Concentration in the Conscious Rat at a dose of 13.1(po)mg/kg at 0.5 h. Type of experiment: functional. Put shortly: (§3)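 Male Sprague-Dawley rats (275-390 g) received femoral artery and vein catheters under ketamine (150 mg/kg)/acepromazine and recovered for 24 h, tethered, before study conscious. ratANF(99-126) was infused at 450 ng/kg/min iv for 5 h. Baseline blood was drawn at 60 min into the infusion, then compound was given po.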

Experiment [6] concerns Rattus norvegicus. The experiment is described as follows: Plasma ANF Concentration in the Conscious Rat at a dose of 13.1(po)mg/kg at 1 h. Type of experiment: functional. Put shortly: as §3
Experiment [7] relates to Rattus norvegicus. As to the kind of experiment: Plasma ANF Concentration in the Conscious Rat at a dose of 13.1(po)mg/kg at 2 h. It is filed as functional. Put shortly:
as §3

Experiment [8] deals with Rattus norvegicus. As to the kind of experiment: Plasma ANF Concentration in the Conscious Rat at a dose of 13.1(po)mg/kg at 4 h. Type of experiment: functional. Put shortly:
as §3

For experiment [9], the target named is T1, Angiotensin-converting enzyme (Rattus norvegicus). As to the kind of experiment: Compound was tested for plasma inhibition of Angiotensin I converting enzyme activity in the conscious rat. Expressed as Inhibition of AI pressor response at 6 hr at a dose of 13.5 mg/kg po. It is filed as organism-based. Further details: dose 13.5 mg/kg. Put shortly: as §2

For experiment [10] the target is unchanged. The experiment is described as follows: Compound was tested for plasma inhibition of Angiotensin I converting enzyme activity in the conscious rat. Expressed as Inhibition of AI pressor response at 1 hr at a dose of 13.5 mg/kg po. It is filed as organism-based. Further details: dose 13.5 mg/kg. Put shortly: as §1
For experiment [11] the target is unchanged. The experiment is described as follows: Compound was tested for plasma inhibition of Angiotensin I converting enzyme activity in the conscious rat. Expressed as Inhibition of AI pressor response at 4 hr at a dose of 13.5 mg/kg po. Type of experiment: organism-based. Set-up: dose 13.5 mg/kg. Put shortly:
as §2

For experiment [12] the target is unchanged. The experiment is described as follows: Compound was tested for plasma inhibition of Angiotensin I converting enzyme activity in the conscious rat. Expressed as Inhibition of AI pressor response at 2 hr at a dose of 13.5 mg/kg po. It is filed as organism-based. Further details: dose 13.5 mg/kg. In outline:
as §1

The subject of experiment [13] is Rattus norvegicus. As to the kind of experiment: Plasma ANF Concentration in the Conscious Rat at a dose of 13.5(po)mg/kg at 0.5 h. It is filed as functional. In outline:
(§4)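 Male Sprague-Dawley rats (275-390 g), catheterized in femoral artery and vein under ketamine (150 mg/kg)/acepromazine, tethered and recovered 24 h, studied conscious. Continuous iv rat ANF(99-126) infusion at 450 ng/kg/min for 5 h; baseline blood at 60 min, then oral dosing, sampling at 30-240 min.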

Experiment [14] concerns Rattus norvegicus. As to the kind of experiment: Plasma ANF Concentration in the Conscious Rat at a dose of 13.5(po)mg/kg at 1 h. It is filed as functional. Put shortly: as §4
The test system of experiment [15] is Rattus norvegicus. As to the kind of experiment: Plasma ANF Concentration in the Conscious Rat at a dose of 13.5(po)mg/kg at 2 h. Type of experiment: functional. In outline:
as §4

Experiment [16] concerns Rattus norvegicus. As to the kind of experiment: Plasma ANF Concentration in the Conscious Rat at a dose of 13.5(po)mg/kg at 4 h. It is filed as functional. In outline: as §4

The term inhibition denotes the change of the read-out against control, counted positive when it falls. A low value points to little suppression. Regarding `COc1ccc(C[C@H](NC(=O)C2(NC(=O)[C@H](SC(C)=O)C(C)C)CCCC2)C(=O)OCc2ccccc2)cc1`, the inhibition in experiment [1] was determined as 85%; in [2], 84%; in [3], 64%; in experiment [4] it was 81%. Further, the Control with Rattus norvegicus [5] was determined as 107%; in the experiment with Rattus norvegicus [6] it was 111%; with Rattus norvegicus [7] it was 143%; in the experiment with Rattus norvegicus [8], 181%.
`CCOC(=O)[C@H](Cc1ccc(OC(=O)COC)cc1)NC(=O)C1(NC(=O)[C@H](SC(C)=O)C(C)C)CCCC1`: the inhibition in experiment [9] is 61%; in experiment [10] it was 79%; in [11] it was 70%; in experiment [12], 79%. Further, the Control came to 203% with Rattus norvegicus [13], 263% in the experiment with Rattus norvegicus [14], 252% with Rattus norvegicus [15] and 223% in the experiment on Rattus norvegicus [16].
